Here are results for eight molecules from ChEMBL document CHEMBL1134118, “Inhibition of serine proteases: activity of 1,3-diazetidine-2,4-diones” (Bioorg Med Chem Lett, 2001).

Activity calls are given as the source filed them. No cut-off for these calls is given here.

One data set addresses T1, Neutrophil elastase (Homo sapiens, UniProt P08246).
T1 sequence (P08246 whole entry): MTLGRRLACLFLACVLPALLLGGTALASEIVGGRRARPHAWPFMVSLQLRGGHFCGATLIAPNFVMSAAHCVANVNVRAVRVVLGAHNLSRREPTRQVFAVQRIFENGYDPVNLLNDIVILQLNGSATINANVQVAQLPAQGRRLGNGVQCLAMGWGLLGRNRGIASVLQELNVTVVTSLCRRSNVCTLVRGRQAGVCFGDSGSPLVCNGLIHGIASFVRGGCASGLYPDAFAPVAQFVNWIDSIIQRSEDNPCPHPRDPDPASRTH
The data set is described as follows: Compound was evaluated for its inhibitory activity against human neutrophil elastase. A digest of the protocol:
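Purified human neutrophil elastase with chromogenic substrate N-succinyl-Ala-Ala-Val-pNA. Buffer 50 mM Tris-HCl pH 8.0 containing 2 mM CaCl2.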

Data set [1] deals with T2, Plasminogen (Homo sapiens, UniProt P00747). The data set is described as follows: Compound was evaluated for its inhibitory activity against human plasmin up to a concentration > 1000 nM; NA= not activity. Particulars: in the assay text read “> 10000 nM” for “> 1000 nM”. The procedure, abridged: (§1)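 Purified human plasmin assayed with chromogenic substrate Chromozym PL. Buffer 50 mM Tris-HCl pH 7.5 containing 50 mM NaCl.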

In a further data set the target is Prothrombin (Homo sapiens, UniProt P00734). The data set is described as follows: Compound was evaluated for its inhibitory activity against human thrombin. A digest of the protocol:
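Purified thrombin with a chromogenic substrate. Buffer 0.1 M Tris-HCl pH 8.0 containing 10 mM CaCl2 and 0.1 M NaCl.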

A further data set addresses T3, Serine protease 1 (Bos taurus, UniProt P00760).
T3 sequence (P00760 whole entry): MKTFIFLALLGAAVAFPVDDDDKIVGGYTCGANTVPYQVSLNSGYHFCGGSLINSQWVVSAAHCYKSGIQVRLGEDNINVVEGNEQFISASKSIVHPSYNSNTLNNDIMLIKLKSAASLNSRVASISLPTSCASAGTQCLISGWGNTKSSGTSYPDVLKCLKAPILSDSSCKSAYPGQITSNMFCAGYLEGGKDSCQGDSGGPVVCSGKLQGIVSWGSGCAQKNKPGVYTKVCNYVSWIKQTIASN
The data set is described as follows: Compound was evaluated for its inhibitory activity against bovine pancreatic trypsin. A digest of the protocol:
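Purified trypsin with a chromogenic substrate. Buffer 50 mM Tris-HCl pH 8.0 containing 2 mM CaCl2.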

Data set [2] deals with T4, Chymase (Homo sapiens, UniProt P23946).
T4 sequence (P23946 whole entry): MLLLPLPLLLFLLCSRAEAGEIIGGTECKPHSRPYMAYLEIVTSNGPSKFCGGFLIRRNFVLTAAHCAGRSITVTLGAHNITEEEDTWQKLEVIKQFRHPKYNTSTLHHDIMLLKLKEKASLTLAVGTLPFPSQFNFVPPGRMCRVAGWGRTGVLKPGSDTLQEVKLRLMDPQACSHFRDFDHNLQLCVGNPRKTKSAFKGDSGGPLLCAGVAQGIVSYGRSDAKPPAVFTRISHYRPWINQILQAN
The data set is described as follows: Compound was evaluated for its inhibitory activity against human Serine protease chymase. A digest of the protocol: (§2)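 Purified human chymase preincubated with inhibitor (DMSO solution) for 30 min at 37 °C in 0.1 M Tris–HCl pH 8.0 with 1.8 M NaCl. Reaction started with succinyl-Ala-Ala-Pro-Phe-p-nitroanilide. Absorbance at 405 nm read after 2 h at 37 °C. IC50 calculated from inhibition of p-nitroaniline formation at each concentration.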

In data set [3] the target is T4, Chymase. The data set is described as follows: Compound was evaluated for its inhibitory activity against human Serine protease chymase up to a concentration > 10000 nM; NA= not active. A digest of the protocol: as §2
Data set [4] deals with T2, Plasminogen. The data set is described as follows: Compound was evaluated for its inhibitory activity against human plasmin. A digest of the protocol: as §1
Data set [5] in a line: Half life was determined. Particulars: sodium methoxide 10 mM in methanol, 21 °C. Type of data set: ADME. A digest of the protocol:
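Chemical stability: 1 μmol compound added to 1 mL of 10 mM sodium methoxide in methanol, stirred at 21 °C. Aliquots removed every 2 h and analysed by reverse-phase HPLC to give t1/2.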

In the next data set the target is T5, Cathepsin G (Homo sapiens, UniProt P08311).
T5 sequence (P08311 whole entry): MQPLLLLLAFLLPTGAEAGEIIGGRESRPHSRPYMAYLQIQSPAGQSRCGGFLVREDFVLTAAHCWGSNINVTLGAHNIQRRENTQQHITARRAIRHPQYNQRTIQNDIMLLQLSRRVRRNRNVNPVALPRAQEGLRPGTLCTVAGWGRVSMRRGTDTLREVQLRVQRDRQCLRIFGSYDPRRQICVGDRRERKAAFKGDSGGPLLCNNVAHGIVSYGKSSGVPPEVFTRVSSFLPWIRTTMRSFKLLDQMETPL
The data set is described as follows: Compound was evaluated for its inhibitory activity against human cathepsin G.

As usually defined, the IC50 is the concentration at which inhibition is half-maximal. A higher IC50 goes with weaker potency in that assay. One may read the half-life as how long it takes for the measured level to halve.

T2 sequence (P00747 97-580 limits assumed): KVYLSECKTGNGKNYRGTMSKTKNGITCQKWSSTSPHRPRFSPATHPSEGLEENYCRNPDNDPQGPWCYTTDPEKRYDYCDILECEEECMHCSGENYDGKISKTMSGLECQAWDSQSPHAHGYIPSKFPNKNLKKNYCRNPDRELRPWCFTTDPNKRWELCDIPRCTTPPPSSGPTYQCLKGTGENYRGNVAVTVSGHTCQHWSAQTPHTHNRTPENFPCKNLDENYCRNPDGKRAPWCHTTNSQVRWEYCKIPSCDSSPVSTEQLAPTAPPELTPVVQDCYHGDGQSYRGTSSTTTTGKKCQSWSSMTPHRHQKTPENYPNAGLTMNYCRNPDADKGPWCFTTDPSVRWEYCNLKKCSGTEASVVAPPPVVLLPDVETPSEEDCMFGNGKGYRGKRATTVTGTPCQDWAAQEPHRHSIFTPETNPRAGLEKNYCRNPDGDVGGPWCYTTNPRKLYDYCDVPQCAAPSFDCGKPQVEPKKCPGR
T2 sequence (P00747 581-810 limits assumed): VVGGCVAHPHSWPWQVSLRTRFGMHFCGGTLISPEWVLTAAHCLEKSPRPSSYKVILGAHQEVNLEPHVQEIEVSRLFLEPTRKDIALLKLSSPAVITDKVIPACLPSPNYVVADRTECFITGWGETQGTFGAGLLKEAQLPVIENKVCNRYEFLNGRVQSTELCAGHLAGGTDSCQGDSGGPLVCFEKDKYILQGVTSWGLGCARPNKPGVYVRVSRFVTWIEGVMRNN

For `Cc1ccc(N2C(=O)N(c3ccc(C)cc3)C2=O)cc1`, the IC50 was 0.23 µM on Neutrophil elastase, 2.3 µM against Prothrombin, 0.2 µM against Serine protease 1 and 0.14 µM on Chymase [2]. In addition, on Plasminogen [1], the NA result was “inactive”.
As to `O=C1N(c2ccc3c(c2)OCO3)C(=O)N1c1ccc2c(c1)OCO2`, the IC50 against Chymase [2] came out at 0.048 µM.
At Chymase [2], `O=C1N(Cc2ccc3c(c2)OCO3)C(=O)N1Cc1ccc2c(c1)OCO2` yielded an IC50 of 0.00085 µM.
Same read-out and setting: then `COc1ccc(CN2C(=O)N(Cc3ccc(OC)cc3)C2=O)cc1`, with 0.002 µM.
For `CCOC(=O)CN1C(=O)N(CC(=O)OCC)C1=O`, on Chymase [3], the IC50 result was “Not Active”.
`COc1cccc(CN2C(=O)N(Cc3cccc(OC)c3)C2=O)c1` yielded an IC50 against Chymase [2] of 0.0023 µM.
Consider `O=C1N(Cc2ccccc2)C(=O)N1Cc1ccccc1`, for which the IC50 against Neutrophil elastase was 0.1 µM; against Plasminogen [4] it was 2.9 µM; at Prothrombin, 0.072 µM; at Serine protease 1, 0.039 µM; against Chymase [2] it was 0.004 µM. The molecule also showed a half-life in data set [5] of 9.5 h.
With `CCN1C(=O)N(CC)C1=O`, the IC50 against Cathepsin G is 0.74 µM; against Neutrophil elastase it was 0.058 µM; against Plasminogen [4], above 10 µM; on Chymase [3], “Not Active”; against Prothrombin, 5.6 µM; on Serine protease 1, 39 µM.
